Biological target: Nuclear receptor ROR-alpha (Homo sapiens) (UniProt P35398)
Test: direct binders of RORa ligand-binding domain, late-stage follow-up, orthogonal assay for RORA inverse agonist project, biochemical, [3H]25-hydroxycholesterol, radioligand competition, GST-RORa LBD (AID 504906)
Conditions: [3H]25-hydroxycholesterol displacement
Procedure, shortened: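 Assay system: purified GST-tagged human RORα ligand-binding domain, residues 304-556, E. coli-expressed. Medium: 50 mM HEPES buffer, pH 7.4, with 0.01% BSA. Also added: [3H]25-hydroxycholesterol radioligand at 3 nM final. Technique: GF/B filter capture of bound radioligand. Evaluation: Ki via mixed-inhibition model regression.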

Nuclear receptor ROR-alpha (Homo sapiens), sequence (P35398 whole entry, looked up, the tested form may be a part): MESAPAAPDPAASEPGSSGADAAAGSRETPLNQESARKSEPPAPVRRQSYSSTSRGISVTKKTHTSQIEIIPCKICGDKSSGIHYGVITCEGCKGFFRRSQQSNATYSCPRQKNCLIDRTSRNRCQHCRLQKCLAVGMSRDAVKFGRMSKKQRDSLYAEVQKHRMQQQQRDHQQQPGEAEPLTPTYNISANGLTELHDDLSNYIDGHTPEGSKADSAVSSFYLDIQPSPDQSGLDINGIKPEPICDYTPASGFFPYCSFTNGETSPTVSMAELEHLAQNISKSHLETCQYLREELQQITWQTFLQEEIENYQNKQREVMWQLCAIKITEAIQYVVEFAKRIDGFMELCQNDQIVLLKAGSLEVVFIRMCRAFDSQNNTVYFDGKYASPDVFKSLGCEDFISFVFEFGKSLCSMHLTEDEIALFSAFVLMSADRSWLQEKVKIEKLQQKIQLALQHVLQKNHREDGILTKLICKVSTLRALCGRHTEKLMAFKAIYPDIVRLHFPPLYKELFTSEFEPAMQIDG

Ki: 0.22 µM
SMILES: O=S(=O)(Nc1ccc(C(O)(C(F)(F)F)C(F)(F)F)cc1)c1cccs1

Reference: PubChem BioAssay AID504906 (The Scripps Research Institute Molecular Screening Center, 2011)
